GRK2 inh: compounds blocking aptamer binding on GRK2 – biochemical, human GRK2, bead flow cytometry, HTS, primary screen; AID 488847, 2010; hit rate 0.59% among 330,000; inhibition of aptamer binding, % at 10 µM; Beta-adrenergic receptor kinase 1 (Homo sapiens), P25098; FAM-aptamer displacement from GRK2;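 active means inhibition of aptamer binding above 40%, roughly 3 SD of noise, on plates passing a quality check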;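 further: median bead fluorescence of bound FAM aptamer so fluorescent compounds give negative values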
SR-BI DiI inh: inhibitors of SR-BI mediated HDL lipid uptake, primary screen, ldlA[mSR-BI] cells, fluorescence, single point; Scavenger receptor class B member 1 (Mus musculus), Q61009; ldlA[mSR-BI] CHO cells, DiI-HDL uptake fluorescence, 3 h; inhibition, % at 12.5 µM; hit rate 0.96% among 320,000;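 active means mean replicate inhibition of at least 70% and a set share of replicates each scoring 70 or more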
SR-BI DiI-HDL act: activators of SR-BI mediated DiI-HDL uptake, primary screen, ldlA[mSR-BI] CHO cells, DiI fluorescence | 3 h; 100 = double the neutral-control signal | activation, % at 12.5 µM | hit rate 0.096% among 320,000;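 active means mean replicate activation of at least 60% and every replicate at or above 60%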
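material = CHO ldlA[mSR-BI] cells | medium = Ham's F12 with 0.5% BSA, HEPES 25 mM, pH 7.4 | reagent = fluorescent DiI-HDL, 10 µg/mL final | compound dosing = single-point compound dose | incubation = 3 h, 37 °C | measured by = bottom-read fluorescence, 550/595 nm | measure = HDL uptake via cellular fluorescence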
Rin1 Abl inh: inhibitors of Rin1-Abl protein binding, primary screen, biochemical, TR-FRET. inhibition, % at 7.35 µM. Tyrosine-protein kinase ABL1 (Homo sapiens) + Ras and Rab interactor 1 (Homo sapiens), …. AID 588664, 2011. hit rate 0.4% among 360,000; in the data active means inhibition above about 5%, passing the limit was not always enough
GRK2 inh confirm: GRK2 aptamer-displacing inhibitors, retest, confirmation, biochemical, cherry pick 1, bead flow cytometry. hit rate 4% among 2,000. AID 504451, 2011. aptamer displacement, % at 10 µM. bead-bound GRK2, FAM-aptamer displacement. shares compounds with GRK2 inh;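 active means aptamer displacement above 40%, near three times the noise of non-fluorescent compounds, on plates passing quality checks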;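 further: negative values mostly reflect intrinsic compound fluorescence rather than true enhancement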
Aptamer quench 1: counter-screen for GRK2 aptamer inhibitors: fluorescent aptamer quenchers. shares compounds with GRK2 inh. Fluorescent RNA aptamer beads, quenching, flow cytometry; active compounds read high. fluorescence change (kMESF span), kMESF (test concentration not listed). 110 tested, under 10 active. AID 504521;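 active means compounds whose bead fluorescence drops by more than 37 kMESF across the dose range, marking them as dye quenchers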
Aptamer quench SP: counter-screen for GRK2 aptamer inhibitors: fluorescent aptamer quenchers; shares compounds with GRK2 inh; Carboxyfluorescein RNA aptamer on beads, flow cytometry quenching; active compounds read low; AID 504580; 2,000 tested, under 10 active; fluorescence response (% of DMSO), % at 10 µM;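 active means compounds that quench the bead-bound fluorescent RNA probe, cutting fluorescence to under half of the solvent control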;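 further: counterscreen run without GRK2 so only probe quenching by compound is measured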
GRK2 CP2: GRK2 aptamer-displacing inhibitors, hit retest, confirmation, biochemical, cherry pick 2, bead flow cytometry; shares compounds with GRK2 inh; bead-bound GRK2, FAM-aptamer displacement; inhibition of aptamer binding, % at 10 µM; 360 tested, under 10 active; AID 504782, 2011;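 active means inhibition of aptamer binding above 40%, about triple the noise seen with nonglowing compounds, on plates passing quality control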;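 further: negative values mostly come from compounds that fluoresce themselves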
FAM quench SP: counter-screen for GRK2 binding hits: quenchers of fluorescent RNA aptamer. carboxyfluorescein RNA aptamer beads, flow cytometry quenching; active compounds read low. fluorescence response vs DMSO, % at 10 µM. 360 tested, under 10 active. shares compounds with GRK2 inh. AID 588494;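 active means response vs DMSO under 50%, meaning signal dropped by over half, treated as fluorescence quencher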;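 further: labelled aptamer on streptavidin beads without GRK2 as a quench counter-screen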
FAM quench DR: quenchers of FAM-labeled RNA aptamer fluorescence, dose response, artefact control for GRK2 aptamer binding project, biochemical, powder set 1, flow cytometry; shares compounds with GRK2 inh; Bead-bound FAM RNA aptamer fluorescence quenching; active compounds read low; fluorescence ratio to DMSO, % at 11.1 µM; 35 tested, under 10 active; AID 588496, 2011;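 active means compounds that dim the fluorescent label, raw bead signal shifting by over 33 units between lowest and highest dose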
Hits are given with their value; - = inactive; ? = inconclusive; . = not tested or not shown. Sampled rows, rich in hits. Any-hit rate of the full collection: about 1.9%.

SMILES	GRK2 inh	SR-BI DiI inh	SR-BI DiI-HDL act	Rin1 Abl inh	GRK2 inh confirm	Aptamer quench SP	others
OCCc1ccccc1	-	.	.	.	-	-
C=CCC(CC(O)COCCC)C(=O)NNC(=S)Nc1ccccc1 (stereo not drawn)	46	-	-	-	-	-
CC[C@]1(C(=O)OC)[C@H]2C(=O)N(C)C(=O)[C@H]2[C@H]2CN(C)C(=NC)N21	-	-	-	-	.	.
OCC1CCCN(c2nc(CN3CCCCC3)nc3scc(-c4ccccc4)c23)C1 (stereo not drawn)	-	-	-	-	-	-
COc1cc2c3c(c1OC)C1(C=CC(=O)C=C1)CC3N(C(=O)c1ccccc1)CC2 (stereo not drawn)	70	-	-	-	-	-
O=C(NCC1OCCc2ccccc21)c1ccc(NC(=O)c2ccccc2Cl)cc1 (stereo not drawn)	47	-	-	-	.	.	GRK2 CP2=-;FAM quench SP=-
O=C(NCc1ccccn1)C1CCCN(Cc2cnn(-c3ccccc3)c2-n2cccc2)C1 (stereo not drawn)	-	-	-	-	-	-
Cc1ccc(CCNC(=O)CCS(=O)(=O)c2ccc(Br)cc2)cc1	-	-	-	-	-	-	Aptamer quench 1=-;FAM quench DR=-
Cn1cc(C(=O)c2ccc(Cl)cc2Cl)cc1C(=O)N/N=C(\N)COc1ccccc1	58	-	-	-	-	-
CC(C)(C)OC(=O)N(CCc1ccccc1)Cc1cccc(OCc2cccc(NC(=O)C3CCCC3)c2)c1	.	-	-	-	.	.
Cc1cc(C)cc(NC(=O)CSc2nc3nc(C)cc(C)n3n2)c1	41.0	-	-	-	-	-
COc1ccccc1NC(=O)NNC(=O)c1ccc2ccccc2c1O	-	-	-	-	.	.
OCCc1ccc(O)cc1	-	-	-	-	.	.
CC(=O)Nc1ccc(C(=O)CN2C(=O)NC3(CCCc4ccccc43)C2=O)c(F)c1 (stereo not drawn)	-	-	-	-	-	-
O=C(Nc1cccnc1)c1ccccc1Cl	81.0	-	-	-	-	-
C[C@H]1c2cccc(O)c2C(O)=C2C(=O)[C@]3(O)C(O)=C(C(N)=O)C(=O)[C@@H](N(C)C)[C@@H]3[C@@H](O)[C@@H]21	-	-	-	-	.	.
O=C(COc1cccc(F)c1)NNC(=O)Cc1ccc(S(=O)(=O)N2CCOCC2)s1	46	-	-	-	-	-
CC1=C(C(=O)OCc2ccccc2)C(c2cccc3ccccc23)NC(=O)N1CCCC(=O)O (stereo not drawn)	-	-	-	-	.	.
COc1cccc(Oc2ccc(C(F)(F)F)cc2NC(=O)CN2C(=O)NC3(CCCC3)C2=O)c1	-	-	-	-	.	.
COc1ccc(C(=O)Nc2ccccc2NC(=O)c2ccco2)cc1OC	44	-	-	-	-	-
COCCN=c1scc(-c2ccc3c(c2)NC(=O)CO3)n1/N=C(\C)c1ccc(O)cc1	-	?	-	-	.	.
CC(C)NC(=O)NC(=O)COC(=O)/C=C/c1ccccc1[N+](=O)[O-]	100	-	-	-	-	-
O=C(CSc1nc2ccccc2c(=O)n1-c1ccccc1)NC(=O)CN1CCCC1=O	70	-	-	-	50	-	Aptamer quench 1=-;GRK2 CP2=-;FAM quench SP=-;FAM quench DR=-
COc1cc(/C=C(\C#N)c2nc3ccc(C)cc3[nH]2)c([N+](=O)[O-])cc1OC	-	-	-	-	.	.
NS(=O)(=O)c1ccc(NS(=O)(=O)c2ccc(NC(=O)c3ccc(-c4ccccc4)cc3)cc2)cc1	41	-	-	-	-	-
SMILES	GRK2 inh	SR-BI DiI inh	SR-BI DiI-HDL act	Rin1 Abl inh	GRK2 inh confirm	Aptamer quench SP	others
Cc1ccc(-c2c(C#N)c(N)n(-c3ccc(C)cc3)c(=O)c2C#N)cc1	42	-	-	-	-	-
CSc1ccc(C=O)cc1	73	-	-	-	-	-
C[C@H](CO)N1C[C@H](C)[C@@H](CN(C)Cc2ccc(C(=O)O)cc2)Oc2ncc(Br)cc2C1=O	.	.	.	-	.	.
CCCS(=O)(=O)NC(=O)C1(C)CCN(C(=O)c2ccc(C(F)(F)F)cc2)C1 (stereo not drawn)	.	.	.	-	.	.
COc1ccc(C(N)CCc2ccc(C)o2)cc1 (stereo not drawn)	79	-	-	-	-	-
CC(=O)Nc1ccc(NC(=O)Nc2ccc3c(c2)N(C)C(=O)CS3)cc1	-	-	-	-	.	.
CN(C)c1cccc(C(=O)OCc2cc(=O)oc3cc(O)ccc23)c1	54	-	-	-	55	-	Aptamer quench 1=-
Cn1c(SCc2nnc(-c3ccccc3Br)o2)nc2sc3c(c2c1=O)CCC3	-	-	-	-	.	.	GRK2 CP2=-;FAM quench SP=-
Cc1ccc(NC(=O)CN(C)C(=O)c2cccc(S(=O)(=O)NCc3ccccc3)c2)cc1	91	-	-	-	-	-
CN(Cc1ccccc1)C(=O)c1cccc(NC(=O)c2ccco2)c1	-	-	-	-	-	-
CC1Sc2ccc(S(=O)(=O)CCC(=O)NC(C)c3ccccc3)cc2NC1=O (stereo not drawn)	-	-	-	-	.	.	GRK2 CP2=-;FAM quench SP=-
CNc1cc(-c2cccc(OC)c2F)nc2ccnn12	.	.	.	-	.	.
CCC1Sc2ccc(S(=O)(=O)CCC(=O)Nc3c(Cl)cc(OC)cc3OC)cc2NC1=O (stereo not drawn)	-	-	-	-	.	.	GRK2 CP2=-;FAM quench SP=-
CC(=O)Nc1cccc(/C(C)=N/NC(=S)NC(C)C)c1	-	-	-	-	.	.
CCOCc1cnc(C)nc1NCC(=O)c1c(C)[nH]c2ccccc12	56	-	-	-	-	-
O=C(CC(Cc1ccccc1)C(=O)O)Nc1ccc(Cl)c(Cl)c1 (stereo not drawn)	99	-	-	-	-	-
c1ccc(CCc2ccncc2)cc1	66	-	-	-	-	-
O=C(CCC1CCCN(c2ncccn2)C1)N1CCN(c2ccccn2)CC1 (stereo not drawn)	-	.	.	-	.	.
Nc1nc(=S)c2ncn(C3OC(CO)C(O)C3O)c2[nH]1 (stereo not drawn)	87	-	-	-	-	-
CC(C)(C)c1ccc(S(=O)(=O)NC(=O)C2(C)CCN2C(=O)CC2CCCCC2)cc1 (stereo not drawn)	.	.	.	-	.	.
NS(=O)(=O)c1ccc(NC(=O)COC(=O)c2cn(-c3ccccc3)nc2-c2ccccc2)cc1	-	-	-	-	.	.
CC(NC(=O)C(=O)c1cn(CC(=O)N2CCCC2)c2ccccc12)c1ccccc1 (stereo not drawn)	.	.	.	-	.	.
COc1ccc2nc(SCC(=O)Nc3ccc4c(c3)OCCO4)[nH]c2c1	75	-	-	-	99	-	Aptamer quench 1=-
Cc1cccc(CCNC(=O)CCS(=O)(=O)c2ccc(Br)cc2)c1	-	-	-	-	-	-	FAM quench DR=-
